Assay results: paper PMC5417336 (Journal of immunology (Baltimore, Md. : 1950), 2017)
Values after ≈ are worked out from the molar mass of the structure shown. “Also recorded” adds a separate entry of the source. Like-named read-outs stand apart in the source and are kept apart here.

Assays:
C3b [1] = molecular target: T1, C3b (Homo sapiens, UniProt P01024); assay: Label-enhanced SPR; assay type: binding; details: read-out: KD for C3b, LE-SPR, B23-C5; 1:1 Langmuir kinetic model
In short: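 C5 was dialysed into PBS pH 7.4 (2 h, RT), labelled 1 h in the dark with 5-fold molar excess NHS-B23 dye, then dialysed into HBS overnight at 4°C. A two-fold concentration series ran over oriented biotin-C3b (5,160 RU) at 10 μl min−1 with 1 min association and 1 min dissociation. An unlabelled injection at the top concentration weighted dip width and position to give epigrams (eRU). KD from a 1:1 Langmuir kinetic fit.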

compstatin/C3b binding = compstatin/C3b binding (Homo sapiens, UniProt P01024); assay: LE-SPR competition assay B23-TRX-4W9A; details: 500 μM compound, 500 nM B23-TRX-4W9A vs 5% DMSO
In short: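 B23-labelled TRX-4W9A (500 nM) was co-injected with 500 μM test compound, 5% (v/v) DMSO vehicle, or 65 μM compstatin peptide (positive control) over oriented biotin-C3b (3,800 and 3,100 RU surfaces). Running buffer contained 5% DMSO, and competitor-only injections served for epigram calculation. Residual binding was the mean eRU over 10 s before injection stop, relative to DMSO control. Each compound was tested on at least two independent C3b surfaces.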

C5/C3b interaction = C5/C3b interaction (Homo sapiens, UniProt P01024); assay: LE-SPR competition assay B23-C5/C3b; assay type: binding
In short: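 B23-C5 (250 nM) was co-injected over oriented biotin-C3b (4,460 RU) with competitor: unlabelled C5 (250 nM), TRX-4W9A (12 μM) or compstatin peptide (65 μM) in HBS-T. Runs with small molecules used buffer with 5% (v/v) DMSO. A parallel competitor-only injection served for epigram calculation. Residual binding was the mean eRU over 10 s before injection stop, relative to B23-C5 alone or DMSO vehicle. Each run was done 2–4 times.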

[2] = test system: alternative pathway (AP) complement activation, MAC deposition; assay: AP-specific complement ELISA, MAC deposition; assay type: biochemical, human; details: 250 μM, 20% (v/v) serum
In short: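 Wells coated overnight with 25 μg ml−1 Salmonella typhosa LPS in 100 mM carbonate pH 9.6, then blocked 1 h at 37°C with PBS/1% BSA/0.05% Tween-20. Test compound (250 μM final, 2.5% DMSO) is mixed with 20% (v/v) normal human serum in HEPES pH 7.5, gelatin, NaCl, 5 mM MgCl2, 5 mM EGTA. Incubated 1 h at 37°C. MAC detected with anti-C5b-9 aE11 (1/300). Signal expressed against mean vehicle as 100%.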

[3] = test system: classical pathway (CP) complement activation, MAC deposition; assay: CP-specific complement ELISA, MAC deposition; assay type: biochemical, human
In short: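 Plates carry 3 μg ml−1 human IgM, blocked with BSA/Tween-20. Test compound (250 μM, or 0–625 μM series; 2.5% DMSO) is mixed with 1% normal human serum in HEPES pH 7.3 buffer with 2 mM CaCl2, 0.5 mM MgCl2 and gelatin. Serum-titration arm: fixed 500 μM compound or DMSO vehicle, serum 0–4% (v/v). Incubated 1 h at 37°C. Read-out: anti-MAC aE11 (1/300). Normalised to vehicle mean as 100%.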

[4] = test system: C3b deposition (classical pathway); assay: CP ELISA, C3b deposition; assay type: biochemical, human; details: concentrations up to 625 μM, 1% (v/v) serum
In short: (§1)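 Wells coated overnight with 3 μg ml−1 human IgM in carbonate pH 9.6, then blocked with BSA/Tween-20 in PBS. Test compound (250 μM single concentration, or series up to 625 μM; 2.5% DMSO) is added to 1% (v/v) normal human serum in HEPES pH 7.3, gelatin, NaCl, 2 mM CaCl2, 0.5 mM MgCl2. Incubated 1 h at 37°C. Detection: anti-C3b WM1 or anti-C4b C4-1 (1/300). Normalised to mean vehicle as 100%.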

[5] = test system: C4b deposition (classical pathway); assay: CP ELISA, C4b deposition; assay type: biochemical, human; details: concentrations up to 625 μM, 1% (v/v) serum
In short: as §1

[6] = test system: C5a production (C5 cleavage); assay: C5a capture ELISA of CP ELISA reactions; assay type: biochemical, human; details: fixed 500 μM cmp-5, serum 0–4% (v/v); DMSO control 1.55% (v/v)
In short: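 Completed CP ELISA reactions (IgM-coated plates, CP buffer, 1 h at 37°C; fixed 500 μM test compound or DMSO vehicle, serum 0–4% (v/v)) were diluted 2-fold onto plates coated overnight at room temperature with 1 μg ml−1 anti-C5a neoepitope mAb. Incubation 1 h at RT with rocking. Detection used rabbit anti-human C5a (1/200, 1 h RT), then goat anti-rabbit-HRP (1/5000, 1 h) and TMB, read at 450 nm. Signals normalised to the mean vehicle control as 100%.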

[7] = Compound solubility in CP ELISA assay buffer; assay type: physicochemical; details: aqueous buffer
C3b [8] = molecular target: T1, C3b; assay type: binding; details: read-out: KD for C3b, conventional SPR, C5; 1:1 Langmuir kinetic model
In short: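 Biotinylated C3b was captured on a NeutrAvidin-coupled sensor chip (6,560 RU surface for C5). Native C5 in HBST ran as a two-fold concentration series: 2 min injection, 3 min dissociation, 30 μl min−1, no regeneration. KD came from a 1:1 Langmuir kinetic fit of reference-corrected sensorgrams.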

[9] = molecular target: T2, site-specifically biotinylated C3b (human, UniProt P01024 23-667; P01024 749-1663, site-specifically biotinylated with EZ-link Maleimide-PEG2-biotin); assay: AlphaScreen or HTRF
[10] = molecular target: T2, site-specifically biotinylated C3b; assay: SPR
[11] = molecular target: T2, site-specifically biotinylated C3b; assay: SPR; remark: listed apart in the source
[12] = molecular target: T2, site-specifically biotinylated C3b; assay: SPR; remark: listed apart in the source

Molecule B23-C5: C5 labeled with NHS-B23 dye has a Kd (C3b [1]) of 3200 nM.

For Cc1ccnn1-c1cccc(NC(=O)CC2OC(=O)c3ccccc32)c1 (stereo not shown) [cmp-5, N-(3-(5-methyl-1H-pyrazol-1-yl)phenyl)-2-(3-oxo-1,3-dihydroisobenzofuran-1-yl)acetamide], the “effect on B23-TRX-4W9A-specific LE-SPR signal (C3b binding)” value (compstatin/C3b binding) was “reduction of specific C3b-binding; also recorded: modest ability to compete”, the “effect on B23-C5/C3b interaction, small molecules” value (C5/C3b interaction; 500 μM compound, 250 nM B23-C5 vs 5% DMSO vehicle) was “did not affect; also recorded: failed to perturb” and the “inhibition of the AP (MAC deposition)” value [2] was “significant inhibition”. For the same molecule, the “MAC deposition relative to control response (AP ELISA)” value ([2]; n=5) was 73 ± 4.6%, the “inhibition of MAC deposition in CP ELISA” value ([3]; 250 μM, 1% (v/v) serum) was “significant inhibition” and the “MAC deposition relative to control response (CP ELISA)” value ([3]; 250 μM, 1% (v/v) serum, n=13) was 59 ± 2.4%. The “EC50 of serum, MAC deposition” value ([3]; fixed 500 μM cmp-5, serum 0–4% (v/v), DMSO control 0.88% (v/v)) was 1.43 % (v/v), the “effect on C3b deposition, CP ELISA” value [4] was “no effect” and the “effect on C4b deposition, CP ELISA” value [5] was “no effect”. The “EC50 of serum, C5a production” value [6] was 2.04 % (v/v) and the solubility [7] was about 600 µM (≈ 208 µg/mL).

With “C5: complement component C5, purified protein (Complement Technologies)” the Kd (C3b [8]) was 350 nM, the “effect on B23-C5/C3b LE-SPR signal, protein/peptide competitors” value (C5/C3b interaction; 250 nM B23-C5, 250 nM unlabeled C5, 12 μM TRX-4W9A or 65 μM compstatin peptide) was “reduces the B23-C5 specific LE-SPR signal” and the “reduction of specific binding of B23-C5 to C3b” value (C5/C3b interaction; 250 nM B23-C5, competitor 250 nM unlabeled C5 or 12 μM TRX-4W9A, HBS-T) was about 50%.

B1: untagged Ba(1–3) (domain or fragment, human, UniProt P00751 35-220, looked up)
chain: GSCSLEGVEIKGGSFRLLQEGQALEYVCPSGFYPYPVQTRTCRSTGSWSTLKTQDQKTVRKAECRAIHCPRPHDFENGEYWPRSPYYNVSDEISFHCYDGYTLRGSANRTCQVNGRWSGQTAICDNGAGYCSNPGIPIGTRKVGSQYRLEDSVTYHCSRGLTLRGSQRRTCQEGGSWSGTEPSCQD
Molecule B1 has a Kd [9] of 4700 nM.

Work on ENLYFQGGSGSGSGICVWQDWGAHRCT (designed binder) [thioredoxin-compstatin fusion protein (TRX-4W9A)] yielded a Kd [10] of 770 nM.

With ENLYFQGGSGSGSGICVWQDWGAHRCT (designed binder, labeled with the dye reagent Episentec NHS-B23 (5-fold molar excess)) [B23 dye-labeled TRX-4W9A] the Kd [11] was 790 nM and the Kd [12] was 560 nM.
